According to ChEMBL document CHEMBL1156534, “Hemopressin is an inverse agonist of CB1 cannabinoid receptors” (Proc Natl Acad Sci U S A, 2007):
Active and inactive are the calls of the source.

Legend:
[1] = biological target: Mu-type opioid receptor (Homo sapiens) (UniProt P35372); experiment: Antagonist activity at mu opioid receptor expressed in HEK293 cells assessed as blockade of secreted alkaline phosphatase activity at 1 uM after 6 hrs relative to control; type: functional, cell-based
Summary of the method: (§1)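 HEK-293 cells transiently co-transfected with pCRE-SeAP and a Flag-tagged receptor, 30,000 cells/well on poly-L-lysine. They were serum-starved 16–18 h, then exposed 6 h in serum-free medium to 10 μM forskolin (omitted for β2) plus the receptor agonist (100 nM), with or without peptide (1 μM). Heat-treated supernatant SeAP was read by CSPD chemiluminescence. Mean ± SEM, n = 6.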

[2] = biological target: T1, Cannabinoid receptor 2 (Rattus norvegicus) (UniProt Q9QZN9); experiment: Antagonist activity at Long-Evans rat spleen CB2 receptor assessed as blockade of Hu210-induced increase in GTPgammaS binding; type: functional, tissue-based
T1 sequence (whole entry): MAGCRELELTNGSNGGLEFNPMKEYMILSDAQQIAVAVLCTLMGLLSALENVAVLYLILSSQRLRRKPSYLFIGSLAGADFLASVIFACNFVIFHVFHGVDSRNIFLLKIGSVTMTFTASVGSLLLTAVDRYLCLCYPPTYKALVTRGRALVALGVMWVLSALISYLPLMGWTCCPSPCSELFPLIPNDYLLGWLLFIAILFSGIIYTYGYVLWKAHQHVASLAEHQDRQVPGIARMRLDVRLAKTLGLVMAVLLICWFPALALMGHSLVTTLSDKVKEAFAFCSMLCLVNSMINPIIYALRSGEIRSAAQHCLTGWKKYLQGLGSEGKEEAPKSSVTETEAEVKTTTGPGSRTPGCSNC
Summary of the method: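 Membranes (10 μg) came from striatum (CB1) or spleen (CB2). They were tested in GTPγS-binding or adenylyl cyclase assays with Hu-210 and test ligand (0–1 μM), or with Hu-210 curves with or without 10 μM peptide; a 1 μM single-point combination was also used. Mean ± SE of triplicates.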

[3] = biological target: Cannabinoid receptor 1 (Homo sapiens) (UniProt P21554); experiment: Antagonist activity at CB1 receptor expressed in Neuro 2A cells assessed as blockade of Hu210-mediated increase in number of neurite outgrowth at 10 uM after 16 hrs; type: functional, cell-based
Summary of the method: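 Neuro 2A cells transfected with Flag-tagged CB1 or CB2 were exposed 16 h in 0.1% FBS medium to 100 nM Hu-210 with or without 10 μM peptide. The percentage of cells extending neurites was scored and normalized to untreated cells (100%). Mean ± SE of triplicate experiments.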

Rattus norvegicus = experiment: Antihyperalgesic effects in Wistar rat assessed as reduction of carrageenan-induced paw pressure at 100 ug/kg, po after 3 hrs; type: functional, organism-based
Summary of the method: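 Male Wistar rats (200 g) received carrageenan 200 μg/paw intraplantar in saline into the right hind paw. Peptide was given at the same time: intraplantar 10 μg/paw, intrathecal 0.5 or 5 μg/kg, or oral 50 or 100 μg/kg; saline-treated rats served as controls. Paw-pressure withdrawal threshold (force ramp 16 g/s) was read at 0 and 3 h. n = 6–8.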

[4] = biological target: Cannabinoid receptor 2 (Homo sapiens) (UniProt P34972); experiment: Antagonist activity at CB2 receptor expressed in HEK293 cells assessed as blockade of Hu210-mediated decrease in secreted alkaline phosphatase activity at 1 uM after 6 hrs relative to control; type: functional, cell-based; summary of the method: as §1
[5] = biological target: Mu-type opioid receptor (Homo sapiens) (UniProt P35372); experiment: Antagonist activity at mu opioid receptor expressed in HEK293 cells assessed as blockade of DAMGO-mediated decrease in secreted alkaline phosphatase activity at 1 uM after 6 hrs relative to control; type: functional, cell-based; summary of the method: as §1
[6] = biological target: Cannabinoid receptor 1 (Homo sapiens) (UniProt P21554); experiment: Antagonist activity at flag tagged recombinant CB1 receptor expressed in HEK293 cells assessed as blockade of Hu210-induced increase in phospho ERK1/2 level; type: functional, cell-based
Summary of the method: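 HEK-293 cells expressing Flag-tagged CB1 (2 × 10⁶ cells/well) were stimulated for 5 min with 100 nM Hu-210, with or without 10 μM antagonist. Phospho-ERK1/2 was quantified relative to untreated cells (100%). Mean ± SE of triplicate experiments.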

[7] = biological target: T2, B2 bradykinin receptor (Homo sapiens) (UniProt P30411); experiment: Antagonist activity at B2 bradykinin receptor expressed in SKNSH cells at 100 nM by ELISA; type: functional, cell-based; design: scale not given: the % may be the effect or the level left
T2 sequence (whole entry): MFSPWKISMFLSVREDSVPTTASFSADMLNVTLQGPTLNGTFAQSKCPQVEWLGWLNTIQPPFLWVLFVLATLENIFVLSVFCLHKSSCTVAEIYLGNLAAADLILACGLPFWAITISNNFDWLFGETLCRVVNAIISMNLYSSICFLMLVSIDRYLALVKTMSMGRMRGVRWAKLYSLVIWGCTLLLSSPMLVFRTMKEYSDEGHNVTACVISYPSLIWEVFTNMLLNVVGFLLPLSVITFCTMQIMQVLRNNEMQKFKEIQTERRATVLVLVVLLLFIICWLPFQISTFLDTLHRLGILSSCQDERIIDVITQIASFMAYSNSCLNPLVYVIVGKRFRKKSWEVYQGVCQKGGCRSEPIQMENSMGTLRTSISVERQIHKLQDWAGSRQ

[8] = biological target: Delta-type opioid receptor (Homo sapiens) (UniProt P41143); experiment: Antagonist activity at delta opioid receptor expressed in HEK293 cells assessed as blockade of secreted alkaline phosphatase activity at 1 uM after 6 hrs relative to control; type: functional, cell-based; summary of the method: as §1
[9] = biological target: Beta-2 adrenergic receptor (Homo sapiens) (UniProt P07550); experiment: Antagonist activity at beta2 adrenergic receptor expressed in HEK293 cells assessed as blockade of […] in secreted alkaline phosphatase activity at 1 uM after 6 hrs relative to control; type: functional, cell-based; summary of the method: as §1
[10] = biological target: T3, Type-1 angiotensin II receptor (Homo sapiens) (UniProt P30556); experiment: Antagonist activity at AT1 angiotensin receptor expressed in HEK293 cells assessed as blockade of angiotensin 2-mediated decrease in secreted alkaline phosphatase activity at 1 uM after 6 hrs relative to control; type: functional, cell-based; summary of the method: as §1
T3 sequence (whole entry): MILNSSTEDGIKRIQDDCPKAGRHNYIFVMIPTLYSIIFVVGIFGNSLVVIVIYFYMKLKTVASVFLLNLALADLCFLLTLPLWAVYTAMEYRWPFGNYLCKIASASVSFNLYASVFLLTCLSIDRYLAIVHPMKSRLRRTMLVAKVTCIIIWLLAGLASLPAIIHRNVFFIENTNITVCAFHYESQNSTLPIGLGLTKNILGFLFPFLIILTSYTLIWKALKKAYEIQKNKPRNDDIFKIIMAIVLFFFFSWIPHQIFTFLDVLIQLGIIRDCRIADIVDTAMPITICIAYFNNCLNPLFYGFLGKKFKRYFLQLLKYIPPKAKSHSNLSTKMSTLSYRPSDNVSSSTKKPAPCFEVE

[11] = biological target: Cannabinoid receptor 1 (Homo sapiens) (UniProt P21554); experiment: Antagonist activity at CB1 receptor expressed in SKNSH cells at 100 nM by ELISA relative to control; type: functional, cell-based; design: scale not given: the % may be the effect or the level left
[12] = biological target: Beta-2 adrenergic receptor (Homo sapiens) (UniProt P07550); experiment: Antagonist activity at beta2 adrenergic receptor expressed in SKNSH cells assessed as blockade of isoproterenol-induced increase in antibody recognition at 100 nM by ELISA relative to control; type: functional, cell-based; design: scale not given: the % may be the effect or the level left

Cannabinoid receptor 1 (Homo sapiens), sequence (P21554 whole entry): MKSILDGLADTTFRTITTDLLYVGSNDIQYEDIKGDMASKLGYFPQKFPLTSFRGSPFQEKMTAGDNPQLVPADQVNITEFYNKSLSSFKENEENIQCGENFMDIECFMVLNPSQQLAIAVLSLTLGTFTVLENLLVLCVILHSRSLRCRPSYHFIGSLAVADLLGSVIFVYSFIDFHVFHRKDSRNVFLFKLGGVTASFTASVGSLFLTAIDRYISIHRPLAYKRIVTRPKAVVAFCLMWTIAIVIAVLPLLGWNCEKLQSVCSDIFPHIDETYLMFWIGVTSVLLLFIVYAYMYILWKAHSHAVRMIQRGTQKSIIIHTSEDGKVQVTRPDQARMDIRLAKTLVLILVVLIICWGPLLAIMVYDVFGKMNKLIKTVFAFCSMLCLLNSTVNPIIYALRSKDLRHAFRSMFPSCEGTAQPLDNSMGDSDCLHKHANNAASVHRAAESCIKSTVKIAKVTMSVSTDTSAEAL
Mu-type opioid receptor (Homo sapiens), sequence (P35372 whole entry): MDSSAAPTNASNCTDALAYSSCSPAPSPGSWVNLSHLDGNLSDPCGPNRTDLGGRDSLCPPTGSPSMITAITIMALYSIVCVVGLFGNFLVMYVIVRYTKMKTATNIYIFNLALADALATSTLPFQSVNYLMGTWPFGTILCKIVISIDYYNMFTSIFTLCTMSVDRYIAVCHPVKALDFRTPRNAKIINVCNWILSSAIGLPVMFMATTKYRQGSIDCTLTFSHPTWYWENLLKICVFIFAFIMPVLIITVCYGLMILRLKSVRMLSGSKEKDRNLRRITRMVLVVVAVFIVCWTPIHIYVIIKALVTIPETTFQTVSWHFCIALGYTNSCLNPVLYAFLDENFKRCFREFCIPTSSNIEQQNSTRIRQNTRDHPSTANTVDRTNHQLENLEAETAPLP
Beta-2 adrenergic receptor (Homo sapiens), sequence (P07550 whole entry, looked up): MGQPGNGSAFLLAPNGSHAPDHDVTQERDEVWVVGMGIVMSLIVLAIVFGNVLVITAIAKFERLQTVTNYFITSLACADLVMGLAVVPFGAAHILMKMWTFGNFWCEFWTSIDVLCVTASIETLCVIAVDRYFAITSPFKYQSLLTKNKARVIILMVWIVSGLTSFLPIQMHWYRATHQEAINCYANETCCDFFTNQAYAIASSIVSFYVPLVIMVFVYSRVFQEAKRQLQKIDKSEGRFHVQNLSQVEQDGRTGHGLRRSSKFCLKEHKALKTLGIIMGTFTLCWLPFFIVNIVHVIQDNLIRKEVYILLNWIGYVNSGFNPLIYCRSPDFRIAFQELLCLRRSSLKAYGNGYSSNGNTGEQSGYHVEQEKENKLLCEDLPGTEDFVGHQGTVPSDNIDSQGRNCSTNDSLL
Cannabinoid receptor 2 (Homo sapiens), sequence (P34972 whole entry): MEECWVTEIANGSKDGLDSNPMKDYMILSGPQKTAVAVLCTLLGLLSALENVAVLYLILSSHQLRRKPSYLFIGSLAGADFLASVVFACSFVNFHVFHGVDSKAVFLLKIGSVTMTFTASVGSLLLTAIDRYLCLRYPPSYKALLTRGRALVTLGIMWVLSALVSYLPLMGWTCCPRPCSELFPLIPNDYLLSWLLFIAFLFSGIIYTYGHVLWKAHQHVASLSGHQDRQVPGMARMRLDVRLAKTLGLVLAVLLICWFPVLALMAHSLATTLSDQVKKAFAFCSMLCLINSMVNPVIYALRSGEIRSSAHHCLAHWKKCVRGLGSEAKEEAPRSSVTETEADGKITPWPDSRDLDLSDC
Delta-type opioid receptor (Homo sapiens), sequence (P41143 whole entry): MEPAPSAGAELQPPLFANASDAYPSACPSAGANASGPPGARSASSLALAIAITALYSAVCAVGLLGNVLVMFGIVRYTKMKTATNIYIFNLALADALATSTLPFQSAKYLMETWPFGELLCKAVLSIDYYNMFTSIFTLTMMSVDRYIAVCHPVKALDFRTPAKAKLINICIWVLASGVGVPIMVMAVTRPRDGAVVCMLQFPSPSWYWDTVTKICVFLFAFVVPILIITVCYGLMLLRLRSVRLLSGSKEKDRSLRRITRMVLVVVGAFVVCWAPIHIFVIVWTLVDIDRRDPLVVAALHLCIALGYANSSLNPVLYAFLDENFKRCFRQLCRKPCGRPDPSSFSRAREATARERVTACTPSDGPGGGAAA

CC(C)C[C@H](NC(=O)[C@H](Cc1ccccc1)NC(=O)[C@H](CCCCN)NC(=O)[C@H](Cc1ccccc1)NC(=O)[C@H](CC(N)=O)NC(=O)[C@@H](NC(=O)[C@@H]1CCCN1)C(C)C)C(=O)N[C@@H](CO)C(=O)N[C@@H](Cc1cnc[nH]1)C(=O)O [HEMOPRESSIN]
Activity [1]: 0.98
Activity [2]: inactive
Activity [3]: Active
Activity (Rattus norvegicus): Active
Activity [4]: 0.85
Activity [5]: 0.61
Activity [6]: Active
Activity [7]: 103%
Activity [8]: 0.9
Activity [9]: 1.24
Activity [10]: 1.02
Activity [11]: 72%
Activity [12]: 157%
